Source: PubChem
TNAP inh hi DEA = blocks human TNAP under high phosphate acceptor concentration; AID 1135; inhibition, % at 20 µM; P05186; actives 0.03% (n = 200,000); purified TNAP, CDP-star luminescence, 1 M DEA;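 active = over 50% inhibition of tissue-nonspecific alkaline phosphatase at 20 µM in the single-dose screen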;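 note: plate controls were DMSO wells for no effect and EDTA-quenched wells as full inhibition for full effect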
Furin inhibitor = inhibitors of human furin; purified furin, fluorogenic substrate cleavage; actives 0.061% (n = 220,000); inhibition, % at 20 µM or 30 µM; P09958; in the data active = inhibition above about 25%
Target sequence (P09958 108-714 limits assumed): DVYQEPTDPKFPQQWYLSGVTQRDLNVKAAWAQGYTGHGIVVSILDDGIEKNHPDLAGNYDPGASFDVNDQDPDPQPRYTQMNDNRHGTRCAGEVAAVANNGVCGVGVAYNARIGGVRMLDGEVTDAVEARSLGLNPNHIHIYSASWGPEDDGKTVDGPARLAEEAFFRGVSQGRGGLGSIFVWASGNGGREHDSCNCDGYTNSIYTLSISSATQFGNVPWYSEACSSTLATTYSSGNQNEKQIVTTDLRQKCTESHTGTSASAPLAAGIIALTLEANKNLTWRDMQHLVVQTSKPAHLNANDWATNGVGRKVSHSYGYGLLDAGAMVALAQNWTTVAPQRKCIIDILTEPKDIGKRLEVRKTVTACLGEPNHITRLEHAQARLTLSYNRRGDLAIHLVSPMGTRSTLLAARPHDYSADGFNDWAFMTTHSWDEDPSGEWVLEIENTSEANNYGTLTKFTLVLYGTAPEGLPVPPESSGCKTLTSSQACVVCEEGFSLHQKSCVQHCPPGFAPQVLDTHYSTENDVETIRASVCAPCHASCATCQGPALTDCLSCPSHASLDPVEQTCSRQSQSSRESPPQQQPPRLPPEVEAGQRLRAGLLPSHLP
Pf gamet viab = inhibitors of late stage P. falciparum gametocyte viability; P. falciparum stage V gametocytes, ATP luminescence, 24 h; inhibition, % at 10.9 µM; actives 0.065% (n = 150,000);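 active = inhibition above the mean plus 3 SD of compounds within the control limits, set per campaign, cut at about 38% in these data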;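 note: 0% = DMSO wells and 100% = medium only without gametocytes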
TNAP inh no acc = TNAP (human) inhibition, acceptor-free conditions; P05186; purified TNAP, CDP-star luminescence, 30 min; inhibition, % at 20 µM; actives 0.26% (n = 200,000);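 active = tissue-nonspecific alkaline phosphatase inhibition above about 50% at 20 µM in the single-dose screen, limit read from the data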;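 note: 0% = DMSO negative control and 100% = EDTA positive control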
Efa HMGR inh = blocks class II HMG-CoA reductase of Enterococcus faecalis; AID 1066; actives 0.41% (n = 190,000); inhibition, % at 10 µM; purified E. faecalis HMGR, NADPH absorbance 340 nm kinetic;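 active = inhibition above a set limit, the median over all tested compounds plus 3 SD, cut at about 9.5% in these data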;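 note: enzyme runs in reverse so mevalonate oxidation gives rising NADPH absorbance; 0% = complete reaction with DMSO and 100% = background rate lacking mevalonate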
TNAP act hi DEA = TNAP (human) activation, high acceptor | 200,000 tested, under 10 active | activation factor at 20 µM | P05186 | purified TNAP, CDP-star luminescence, 1 M DEA, 30 min; stronger effect = higher value; 0 = EDTA background, 1 = DMSO-only activity;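 active = activation factor at least 2 at 20 µM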
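system = human TNAP | amount = enzyme diluted 1/800 final | reagent = 100 µM CDP-star substrate | signal = luminescent substrate turnover signal | dosing = one dose, 20 µM | benchmarks = EDTA negative control, DMSO positive control | measure = activation factor | timing = 30 min reaction, room temperature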
An asterisk follows results filed as active; nt = no result shown. Rows were chosen to be rich in hits. Some 0.68% of all compounds tested hit in one or more screens of this group.

SMILES | TNAP inh hi DEA | Furin inhibitor | Pf gamet viab | TNAP inh no acc | Efa HMGR inh | TNAP act hi DEA
CCOc1ccc(OCC)c(NC(=O)CSc2nnc(-c3cccnc3)o2)c1 | -1.3 | -21.7 | 3.0 | 14.9 | -1.5 | 1
CCC(=O)N(Cc1ccco1)c1nc(-c2ccc(OC)cc2)cs1 | -2.4 | -16.9 | nt | -4.4 | 11.6* | 1
O=C(CNCc1ccco1)Nc1ccc(N2CCCCCC2)cc1 | -4.1 | -26.0 | -50.6 | -18.4 | 11.0* | 1
Cc1cccc(C)c1OCC(=O)Nn1c(=O)[nH]c2ccccc2c1=O | 1.9 | -29.8 | nt | -7.2 | 10.7* | 1
Cc1ccc(C)c(N=C2CCCN2Cc2ccccc2)c1C#N | 5.7 | 3.1 | nt | -6.6 | 12.9* | 0.9
COc1ccc(NC(=O)CSc2nccn2C)cc1S(N)(=O)=O | 1.9 | -31.7 | -28.7 | -4.4 | 10.4* | 1
CCN(CC)S(=O)(=O)c1ccc(N2CCOCC2)c(NC(=O)c2cc(-c3ccccn3)nc3ccccc23)c1 | -0.3 | -28.2 | 11.8 | 0.3 | 12.2* | 1
CCn1c(SCC(=O)c2ccc(O)c(O)c2)nnc1-c1ccccc1 | 6.0 | -20.9 | nt | 50.3* | 0.8 | 0.9
Nc1nc(SCc2ccc(F)cc2)n[nH]1 | nt | nt | 6.2 | nt | nt | nt
COc1ccc(NC(=O)N(Cc2cc3ccc(OC)cc3[nH]c2=O)CC2CCCO2)cc1 (centres undefined) | -3.8 | -10.2 | -6.8 | -3.5 | 16.6* | 1
COC(=O)c1n[nH]c2ccccc12 | -7.7 | -26.4 | -21.9 | 55.3* | 1.4 | 1.1
Cc1ccc(C(=O)Nc2cccnc2)cc1S(=O)(=O)N1CCCCC1 | -0.5 | -12.1 | -6.3 | -11.4 | -0.8 | 1
O=C(O)c1cn(Cc2ccccc2)c2ccc(Cl)cc2c1=O | nt | nt | 22.4 | nt | nt | nt
O=c1[nH][nH]c(-c2ccccc2O)c1C(C[N+](=O)[O-])c1ccc(Cl)cc1Cl (centres undefined) | 49.5 | -8.3 | 2.0 | 70.3* | -1.1 | 0.5
Cc1ccc(-c2cc(C(=O)O)n(-c3ccc(S(N)(=O)=O)cc3)n2)cc1 | 3.7 | -30.8 | -9.0 | 0.9 | 15.8* | 1
COc1cc(C(c2c(C)[nH][nH]c2=O)c2c(C)[nH][nH]c2=O)ccc1OS(=O)(=O)c1ccc(C)cc1 | 50.8* | -9.6 | 10.7 | 12.4 | -4.9 | 0.5
C/C(Cl)=C/Cn1c(SCC(C)C)nc2c1c(=O)[nH]c(=O)n2C | 3.2 | nt | 2.4 | -0.2 | nt | 1
O=C(Nc1n[nH]c(C2CCCCC2)n1)C1CCCCC1 | -1.4 | 15.0 | 1.9 | 72.4* | -0.6 | 1
CC(C)COc1ccc(CSCCNC(=S)Nc2ccccc2)cc1 | -3.8 | -3.0 | -6.1 | -27.6 | 0.2 | 1
O=C(NCCN1CCN(c2ccccc2)CC1)c1ccc2c(c1)[nH]c(=S)n1c3ccccc3nc21 | -3.9 | -28.8 | 4.1 | -3.7 | 9.6* | 1
CCOC(=O)CC1CCCCN1Cc1cn(C)nc1-c1ccc2c(c1)OCCO2 (centres undefined) | -6.9 | -19.9 | 41.6* | -7.5 | 2.3 | 1.1
COCCCn1c(SCC(=O)Nc2cccc(C(=O)OC)c2)nnc1-c1ccncc1 | -0.7 | -7.5 | 13.0 | -4.3 | -4.2 | 1
CC(=O)Nc1ccc2c(c1)OCCO2 | -5.0 | 16.9 | -2.1 | -4.7 | 16.1* | 1.1
CC1(C)CC(=O)C=C(N=CC2=C(O)CC(C)(C)CC2=O)C1 | -10.9 | -11.9 | -11.3 | -2.2 | -7.1 | 1.1
O=C(Nc1ccccc1C(=O)O)c1cccc(NS(=O)(=O)c2ccc(Br)cc2)c1 | nt | nt | -34.6 | nt | nt | nt
SMILES | TNAP inh hi DEA | Furin inhibitor | Pf gamet viab | TNAP inh no acc | Efa HMGR inh | TNAP act hi DEA
CCN(CC)S(=O)(=O)c1ccc(N2CCOCC2)c(NC(=O)c2cccc3ccccc23)c1 | -3.0 | -4.3 | 14.1 | -10.7 | 5.2 | 1
Cc1nn(C)c(C)c1CN(C)C(=O)CCCC(=O)O | -0.3 | 25.1* | 3.2 | -6.1 | -7.2 | 1
CC(=O)c1ccc(N2CCN(C(=O)c3ccc4c(Cl)c5c(nc4c3)CCCC5)CC2)cc1 | -8.5 | -29.4 | nt | -13.1 | -1.5 | 1.1
COc1ccc(CC(=O)NNS(=O)(=O)c2ccccc2)cc1OC | -7.5 | -27.3 | -3.9 | -11.1 | -5.4 | 1.1
Oc1ccc(N=Nc2nc(-c3ccccc3)c(-c3ccccc3)[nH]2)cc1 | 57.7* | -9.2 | -3.2 | 49.3 | -8.6 | 0.4
CSc1ccc(C2CC(=O)Nc3nc(SC)[nH]c(=O)c32)cc1 (centres undefined) | -7.7 | -30.3 | 10.0 | -16.9 | 22.1* | 1.1
COc1ccccc1-n1cnnc1SCC(=O)N1CC(=O)Nc2ccccc21 | -3.0 | -15.5 | nt | -4.6 | 9.6* | 1
CC(C)(C)OC(=O)N/N=C\c1ccc([N+](=O)[O-])s1 | 0.4 | -27.1 | -26.3 | -3.7 | 2.1 | 1
O=C(N/N=C/c1ccc[nH]1)c1ccc(O)cc1 | 6.1 | -6.8 | -0.5 | -10.2 | 1.1 | 0.9
CCCCC1=NN(C(=O)c2cccnc2)C(O)(C(F)(F)F)C1 (centres undefined) | nt | -13.3 | -28.6 | nt | nt | nt
O=[N+]([O-])c1ccc(N/N=C/c2cccc(O)c2O)c(S(=O)(=O)N2CCOCC2)c1 | 39.1 | -21.2 | -59.5 | 78.9* | -2.0 | 0.6
COC(=O)c1ccccc1NC(=O)CSc1nnc(COc2cccc(OC)c2)n1C | -0.8 | 2.4 | nt | -6.9 | -7.8 | 1
O=C(Nc1cccc(C(F)(F)F)c1)c1cccc(NS(=O)(=O)c2ccc(Br)c(C(=O)O)c2)c1 | -6.7 | -31.0 | -17.2 | -9.5 | 10.0* | 1.1
CCOC(=O)c1cnc(/N=C/N(C)C)s1 | -6.3 | 2.5 | -4.8 | -1.7 | -0.6 | 1.1
O=C(NNC(=O)c1ccc2ccccc2c1O)c1ccccc1Cl | 0.4 | -9.8 | -9.9 | 65.2* | -2.0 | 1
COc1cccc(NC(=S)/C(=C(\[O-])c2ccc([N+](=O)[O-])cc2)[n+]2ccccc2)c1 | -1.3 | -17.7 | 7.8 | -4.4 | 6.8 | 1
Cc1ccc(C)c(NC(=O)CCC(=O)N/N=C/c2cc([N+](=O)[O-])ccc2O)c1 | 2.3 | -16.7 | 12.1 | 25.0 | 1.7 | 1
O=C(/C=C/c1ccc2c(c1)OCO2)NCCSCc1c(Cl)cccc1Cl | -4.0 | -5.0 | 17.2 | -0.6 | 0.1 | 1
Cc1ccc(NC(=O)CCC(=O)N/N=C/c2cc([N+](=O)[O-])ccc2O)cc1 | 5.5 | -24.0 | 13.6 | 14.4 | -4.0 | 0.9
Cc1ccnc(NC(c2cccnc2)c2ccc3cccnc3c2O)c1 (centres undefined) | -6.4 | -7.0 | -2.9 | -19.9 | 0.0 | 1.1
COc1ccc(-c2cc(C(=O)NCc3cn(C)nc3C)c3ccccc3n2)cc1OC | 0.6 | -14.1 | -32.7 | -6.3 | -2.1 | 1
COc1cccc(CN2CCC(C(=O)Nc3ccc(-c4cccc(C)c4)cc3)CC2)c1O | nt | nt | 2.6 | nt | nt | nt
O=C(CCC(=O)Nc1cccc(Cl)c1)N/N=C/c1cc([N+](=O)[O-])ccc1O | 10.4 | -15.9 | -5.0 | 79.5* | -2.8 | 0.9
O=C(c1cc(Cl)ccc1Cl)N1CCN(c2ccccn2)CC1 | 0.6 | -18.6 | -21.0 | -6.8 | -9.4 | 1
CC/C(=N/N=C(\CC)c1ccccc1)c1ccccc1 | -3.1 | -16.4 | -37.2 | -4.9 | -5.3 | 1
O=C(COc1ccc2c(c1)CCC2)NCc1ccc(Cl)cc1 | -7.7 | -6.0 | -14.0 | -8.0 | -0.5 | 1.1
